Results taken from ChEMBL document CHEMBL1135246, “Structure-activity study of L-cysteine-based N-type calcium channel blockers: optimization of N- and C-terminal substituents” (Bioorg Med Chem Lett, 2002).

What was measured:
[1] = biological target: Voltage-dependent N-type calcium channel subunit alpha-1B (Homo sapiens, UniProt Q00975); assay: In vitro inhibition of N-type calcium channels in IMR-32 cells.; type: cell-based
How it was run: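 N-type channel block was assessed in IMR-32 cells. Cells in suspension were loaded with fura-2/AM for 30 min at 37 °C, and calcium influx ([Ca²⁺]i) was measured. IC50 values are means of multiple determinations, each performed in duplicate.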

[2] = test system: L-type calcium channel (Mus musculus); assay: In vitro inhibition of L-type calcium channels in AtT-20 cells.; details: att20
[3] = In vitro inhibition of L-type calcium channels in AtT-20 cells.; type: functional, cell-based, Mus musculus; details: att20
How it was run: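 Mouse pituitary tumour AtT-20/D16v-F2 cells, grown in DMEM with 10% FBS and penicillin–streptomycin, served as the L-type channel source. Cells in suspension were loaded with fura-2/AM for 30 min at 37 °C, and calcium influx ([Ca²⁺]i) was read fluorometrically. IC50 values are means of multiple determinations, each run in duplicate.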

Voltage-dependent N-type calcium channel subunit alpha-1B, sequence (Q00975 whole entry): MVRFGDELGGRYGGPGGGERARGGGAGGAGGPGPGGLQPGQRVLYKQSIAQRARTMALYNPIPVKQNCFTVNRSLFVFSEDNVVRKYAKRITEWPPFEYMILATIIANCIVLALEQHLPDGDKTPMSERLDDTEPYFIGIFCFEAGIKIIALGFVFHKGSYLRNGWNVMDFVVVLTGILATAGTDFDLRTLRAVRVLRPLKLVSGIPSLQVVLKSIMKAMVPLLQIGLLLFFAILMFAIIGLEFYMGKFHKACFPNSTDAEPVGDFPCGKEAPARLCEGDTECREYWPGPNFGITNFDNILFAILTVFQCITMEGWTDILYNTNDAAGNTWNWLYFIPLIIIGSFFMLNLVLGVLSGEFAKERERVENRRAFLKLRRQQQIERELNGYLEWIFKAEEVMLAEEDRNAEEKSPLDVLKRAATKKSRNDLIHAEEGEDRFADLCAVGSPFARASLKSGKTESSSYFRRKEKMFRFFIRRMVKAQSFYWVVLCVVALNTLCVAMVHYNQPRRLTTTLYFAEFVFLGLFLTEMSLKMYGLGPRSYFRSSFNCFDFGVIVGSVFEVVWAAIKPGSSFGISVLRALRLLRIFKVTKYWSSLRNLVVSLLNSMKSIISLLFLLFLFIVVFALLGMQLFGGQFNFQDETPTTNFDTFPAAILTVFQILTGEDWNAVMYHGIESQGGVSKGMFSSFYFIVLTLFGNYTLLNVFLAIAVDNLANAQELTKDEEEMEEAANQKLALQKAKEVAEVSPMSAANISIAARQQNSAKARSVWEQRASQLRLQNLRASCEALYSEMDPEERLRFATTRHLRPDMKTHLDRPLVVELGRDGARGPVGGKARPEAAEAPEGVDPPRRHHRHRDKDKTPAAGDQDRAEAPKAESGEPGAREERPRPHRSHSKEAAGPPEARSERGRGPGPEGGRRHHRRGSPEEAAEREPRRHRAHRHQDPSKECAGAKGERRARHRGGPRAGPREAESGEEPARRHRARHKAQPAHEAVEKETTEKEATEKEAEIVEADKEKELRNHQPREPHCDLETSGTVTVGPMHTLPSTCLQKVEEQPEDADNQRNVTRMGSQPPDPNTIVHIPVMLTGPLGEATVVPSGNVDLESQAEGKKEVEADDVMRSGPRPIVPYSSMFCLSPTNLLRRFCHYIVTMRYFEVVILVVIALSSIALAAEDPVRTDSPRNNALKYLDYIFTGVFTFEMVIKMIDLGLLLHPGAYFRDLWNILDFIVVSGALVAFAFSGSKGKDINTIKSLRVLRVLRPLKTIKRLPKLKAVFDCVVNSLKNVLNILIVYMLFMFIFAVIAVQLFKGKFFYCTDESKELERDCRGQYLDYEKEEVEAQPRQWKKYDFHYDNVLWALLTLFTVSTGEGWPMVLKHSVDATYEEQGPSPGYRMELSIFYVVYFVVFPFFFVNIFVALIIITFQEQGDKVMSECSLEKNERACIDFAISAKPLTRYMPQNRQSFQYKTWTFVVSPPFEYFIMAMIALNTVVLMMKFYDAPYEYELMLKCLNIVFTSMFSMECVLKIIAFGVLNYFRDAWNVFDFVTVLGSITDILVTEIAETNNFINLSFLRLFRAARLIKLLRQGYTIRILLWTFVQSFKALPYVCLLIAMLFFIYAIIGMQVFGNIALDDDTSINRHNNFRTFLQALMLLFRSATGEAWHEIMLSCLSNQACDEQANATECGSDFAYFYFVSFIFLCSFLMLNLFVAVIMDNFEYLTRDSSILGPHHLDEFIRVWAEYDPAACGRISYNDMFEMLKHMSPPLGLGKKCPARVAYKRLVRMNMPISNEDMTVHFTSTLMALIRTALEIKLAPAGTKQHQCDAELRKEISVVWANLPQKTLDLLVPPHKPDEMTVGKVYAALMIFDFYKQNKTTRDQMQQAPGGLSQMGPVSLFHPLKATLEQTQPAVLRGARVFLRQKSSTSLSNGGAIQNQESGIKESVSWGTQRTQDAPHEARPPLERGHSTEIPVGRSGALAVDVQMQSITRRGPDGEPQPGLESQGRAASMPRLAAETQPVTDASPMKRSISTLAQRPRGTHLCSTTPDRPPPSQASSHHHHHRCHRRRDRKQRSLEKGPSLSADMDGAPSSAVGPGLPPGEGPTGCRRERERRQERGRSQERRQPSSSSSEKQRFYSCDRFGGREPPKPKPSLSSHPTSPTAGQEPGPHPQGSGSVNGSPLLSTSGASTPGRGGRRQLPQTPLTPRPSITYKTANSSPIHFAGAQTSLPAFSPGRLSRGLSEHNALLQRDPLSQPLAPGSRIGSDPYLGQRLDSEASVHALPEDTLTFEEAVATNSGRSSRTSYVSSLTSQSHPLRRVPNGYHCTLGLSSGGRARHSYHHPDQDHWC

Compound: O=C(N[C@@H](CSCC1CCCCC1)C(=O)NCc1ccc(Oc2ccccc2)cc1)[C@@H]1CSCN1
- IC50 [1]: 290 nM
- IC50 [2]: 2000 nM

Compound: COCCN1CSC[C@H]1C(=O)N[C@@H](CSCC1CCCCC1)C(=O)NCc1ccc(Oc2ccccc2)cc1
- IC50 [1]: 200 nM
- IC50 [2]: 600 nM

Compound: COc1ccc(CNC(=O)[C@H](CSCC2CCCCC2)NC(=O)OCC(C)C)cc1
- IC50 [1]: 720 nM
- IC50 [3]: 1500 nM

Compound: COc1ccc(CNC(=O)[C@H](CSCC2CCCCC2)NC(=O)C2CCCCC2)cc1
- IC50 [1]: 1300 nM
- IC50 [3]: 1900 nM

Compound: COC(=O)N1CSC[C@H]1C(=O)N[C@@H](CSCC1CCCCC1)C(=O)NCc1ccc(Oc2ccccc2)cc1
- IC50 [1]: 120 nM
- IC50 [2]: 870 nM

Compound: O=C(NCc1ccc(Oc2ccccc2)cc1)[C@H](CSCC1CCCCC1)NC(=O)[C@@H]1CSCN1CCO
- IC50 [1]: 350 nM
- IC50 [2]: 1100 nM

Compound: CC(C)(C)OC(=O)N1CSC[C@H]1C(=O)N[C@@H](CSCC1CCCCC1)C(=O)NCc1ccc(Oc2ccccc2)cc1
- IC50 [2]: 1700 nM

Compound: C=CCOC(=O)N1CSC[C@H]1C(=O)N[C@@H](CSCC1CCCCC1)C(=O)NCc1ccc(Oc2ccccc2)cc1
- IC50 [1]: 330 nM
- IC50 [2]: 440 nM

Compound: COCC(=O)N1CSC[C@H]1C(=O)N[C@@H](CSCC1CCCCC1)C(=O)NCc1ccc(Oc2ccccc2)cc1
- IC50 [1]: 120 nM
- IC50 [2]: 930 nM

Compound: CC(C)(C)OC(=O)N1CSC[C@H]1C(=O)N[C@@H](CSCC1CCCCC1)C(=O)NCc1ccc(OCc2ccccc2)cc1
- IC50 [1]: 500 nM
- IC50 [2]: 1500 nM

Compound: CC(C)COC(=O)N1CSC[C@H]1C(=O)N[C@@H](CSCC1CCCCC1)C(=O)NCc1ccc(Oc2ccccc2)cc1
- IC50 [1]: 360 nM
- IC50 [2]: 1200 nM

Compound: COc1ccc(CNC(=O)[C@H](CSCC2CCCCC2)NC(=O)CC(C)C)cc1
- IC50 [1]: 1200 nM
- IC50 [3]: 2700 nM

Compound: CC(C)(C)OC(=O)N1CSC[C@H]1C(=O)N[C@@H](CSCC1CCCCC1)C(=O)NCc1ccc([N+](=O)[O-])cc1
- IC50 [1]: 600 nM
- IC50 [2]: 500 nM

Compound: CN(C)c1ccc(CNC(=O)[C@H](CSCC2CCCCC2)NC(=O)[C@@H]2CSCN2C(=O)OC(C)(C)C)cc1
- IC50 [1]: 610 nM
- IC50 [2]: 950 nM

Compound: COc1ccc(CNC(=O)[C@H](CSCC2CCCCC2)NC(=O)c2cscn2)cc1
- IC50 [1]: 1900 nM
- IC50 [3]: 2700 nM

Compound: COc1ccc(CNC(=O)[C@@H](N)CSCC2CCCCC2)cc1
- IC50 [1]: 5800 nM

Compound: COc1ccc(CNC(=O)[C@H](CSCC2CCCCC2)NC(=O)C2CCCC2)cc1
- IC50 [1]: 920 nM
- IC50 [3]: 2300 nM

Compound: CC(C)(C)OC(=O)N1CSC[C@H]1C(=O)N[C@@H](CSCC1CCCCC1)C(=O)NCc1ccc(O)cc1
- IC50 [1]: 1800 nM
- IC50 [2]: 2800 nM
